Converted amounts (≈) assume the structure as drawn.
Key:
Type in all cases: functional
[1] = tested on: Nakaseomyces glabratus; assay: Antifungal activity against Candida glabrata ATCC 48435 assessed as reduction in growth after 48 hrs by broth microdilution method relative to control
Procedure, shortened: (§1)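 Growth was read as absorbance at 530 nm after incubation at 35 °C for 48 h. Percent reduction was calculated relative to control wells containing no antifungal, alongside a visual comparison of turbidity with those wells.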

[2] = tested on: Candida albicans; assay: Antifungal activity against Candida albicans ATCC 10231 assessed as reduction in growth after 48 hrs by broth microdilution method relative to control; procedure, shortened: as §1
[3] = tested on: Aspergillus fumigatus; assay: Antifungal activity against Aspergillus fumigatus ATCC 16424 reduction in growth after 48 hrs by broth microdilution method relative to control; procedure, shortened: as §1
[4] = tested on: Cryptococcus neoformans; assay: Antifungal activity against Cryptococcus neoformans ATCC 36556 assessed as reduction in growth after 48 hrs by broth microdilution method relative to control; procedure, shortened: as §1
[5] = tested on: Aspergillus fumigatus; assay: Antifungal activity against Aspergillus fumigatus ATCC 16424 after 48 hrs by broth microdilution method; details: ATCC 16424, 48 h
Procedure, shortened: (§2)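 Plates were incubated at 35 °C for 48 h. MIC was reported only where both criteria held: turbidity clearly lower than in control wells without antifungal on visual comparison, and growth reduced by more than 50% relative to those controls, measured as absorbance at 530 nm.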

[6] = tested on: Candida albicans; assay: Antifungal activity against Candida albicans ATCC 10231 after 48 hrs by broth microdilution method; details: ATCC 10231, 48 h; procedure, shortened: as §2
[7] = tested on: Cryptococcus neoformans; assay: Antifungal activity against Cryptococcus neoformans ATCC 36556 after 48 hrs by broth microdilution method; details: ATCC 36556, 48 h; procedure, shortened: as §2
[8] = tested on: Nakaseomyces glabratus; assay: Antifungal activity against Candida glabrata ATCC 48435 after 48 hrs by broth microdilution method; details: ATCC 48435, 48 h; procedure, shortened: as §2

| Compound | inhibition (INH) [1] [%] | inhibition (INH) [2] [%] | inhibition (INH) [3] [%] | inhibition (INH) [4] [%] | MIC50 [5] [µg/mL] | MIC50 [6] [µg/mL] | MIC50 [7] [µg/mL] | MIC50 [8] [µg/mL] |
| --- | --- | --- | --- | --- | --- | --- | --- | --- |
| C[C@@H]1CC[C@@]2(OC1)O[C@H]1C[C@H]3[C@@H]4CC[C@H]5CC(=O)CC[C@]5(C)[C@H]4CC[C@]3(C)[C@H]1[C@@H]2C | <25 | <25 | <25 | <25 | – | – | – | – |
| CC(=O)O[C@@H]1C[C@@]2(C)[C@@H](CC[C@@H]3[C@@H]2CC[C@]2(C)[C@@H]4[C@H](C[C@@H]32)O[C@]2(CC[C@@H](C)CO2)[C@H]4C)CC1=O | <25 | – | – | <25 | > 128 | 32 (≈ 67.7 µM) | – | – |
| CC(=O)O[C@@H]1C[C@@]2(C)[C@@H](CC[C@@H]3[C@@H]2CC[C@]2(C)[C@@H]4[C@H](C[C@@H]32)O[C@]2(CC[C@@H](C)CO2)[C@H]4C)C[C@H]1O | – | – | – | – | > 128 | 16 (≈ 33.7 µM) | 62.5 (≈ 132 µM) | 6.25 (≈ 13.2 µM) |
| C[C@@H]1CC[C@@]2(OC1)O[C@H]1C[C@H]3[C@@H]4CC[C@H]5C[C@@H](O)[C@H](O)C[C@]5(C)[C@H]4CC[C@]3(C)[C@H]1[C@@H]2C | <25 | <25 | <25 | <25 | – | – | – | – |
| CC(=O)O[C@H]1C[C@@]2(C)[C@@H](CC[C@@H]3[C@@H]2CC[C@]2(C)[C@@H]4[C@H](C[C@@H]32)O[C@]2(CC[C@@H](C)CO2)[C@H]4C)C[C@@H]1O | <25 | <25 | <25 | <25 | – | – | – | – |
| CC(=O)O[C@H]1C[C@@H]2CC[C@@H]3[C@H](CC[C@]4(C)[C@@H]5[C@H](C[C@@H]34)O[C@]3(CC[C@@H](C)CO3)[C@H]5C)[C@@]2(C)C[C@@H]1O | <25 | <25 | <25 | <25 | – | – | – | – |
| CC(=O)O[C@H]1C[C@@]2(C)[C@@H](CC[C@@H]3[C@@H]2CC[C@]2(C)[C@@H]4[C@H](C[C@@H]32)O[C@]2(CC[C@@H](C)CO2)[C@H]4C)C[C@H]1O | <25 | <25 | <25 | <25 | – | – | – | – |
| CC(=O)O[C@@H]1C[C@@H]2CC[C@@H]3[C@H](CC[C@]4(C)[C@@H]5[C@H](C[C@@H]34)O[C@]3(CC[C@@H](C)CO3)[C@H]5C)[C@@]2(C)C[C@@H]1O | <25 | <25 | <25 | <25 | – | – | – | – |
| C[C@@H]1CC[C@@]2(OC1)O[C@H]1C[C@H]3[C@@H]4CC[C@H]5C[C@@H](O)CC[C@]5(C)[C@H]4CC[C@]3(C)[C@H]1[C@@H]2C [TIGOGENIN] | – | <25 | – | <25 | 16 (≈ 38.4 µM) | – | – | > 62.5 |

From ChEMBL document CHEMBL1770147, “Synthesis and antifungal activity of functionalized 2,3-spirostane isomers” (2011)
